SDO1 yeast rescue: restores growth of sdo1-depleted yeast. S. cerevisiae sdo1-depleted JHY4D growth rescue, OD600 30 h; hits give high values; pdr5 snq2 efflux-pump mutant strain. z-score at 10 µM. hit rate 0.21% among 140,000;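 active means z-score above 3 at both the 24 hr and the 30 hr optical density reads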;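 further: z-score against mean and SD of all compound wells on the same plate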
Yeast life ext: yeast lifespan extension; S. cerevisiae growth with nicotinamide, OD615; deaD strain in restrictive glucose medium; inhibition of the nicotinamide effect, % at 10 µM; hit rate 0.68% among 130,000; AID 775;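 active means inhibition above a set limit, placed 3 SD over the median of all compounds, cut at about 26% in these data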;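 further: 0% = nicotinamide-treated wells and 100% = cells grown without nicotinamide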
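Assay system: engineered S. cerevisiae DeaD replicative-lifespan strain, galactose-grown log-phase cells; medium: restrictive CSMM-D dextrose medium; also added: nicotinamide, 1.5 mM, co-present with compound; schedule: 48 h compound exposure at 30 °C, humidified; detection: absorbance at 615 nm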
RAM network inh: inhibitors of the yeast RAM network; hit rate 1.8% among 190,000; inhibition, % at 50 µM; S. cerevisiae dse1pr::URA3 reporter, 5-FOA growth OD615, 2 d; analog-sensitive cbk1-as2 kinase mutant strain; AID 868;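 active means inhibition above a set limit, 3 SD over mean compound inhibition, cut at about 8.4% in these data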;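 further: 0% = DMSO-only wells with no growth and 100% = 10 µM 1-NA-PP1 full growth; inhibition rescues growth on 5-FOA so higher OD means more RAM inhibition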
BB579 growth dn: yeast BB579 growth reduction in restrictive medium. S. cerevisiae BB579 growth, OD615, 48 h. inhibition, % at 10 µM. hit rate 0.51% among 140,000. AID 804;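 active means inhibition above a set limit, 3 SD over the mean compound inhibition, cut at about 44% in these data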
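Assay system: S. cerevisiae DeaD strain BB579 yeast. Medium: CSMM-D restrictive synthetic medium containing dextrose (glucose). Times: 4 h cell preincubation, 48 h compound exposure, 30 °C humidified. Signal: OD615 turbidity measurement. Benchmarks: positive control amphotericin B 10 µg/mL.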
* hit, by the source's call. Hits are enriched below; roughly 2.7% of the tested compounds scored in any of these assays.

For COc1ccc(OC)c(C(=O)COC(=O)c2ccccc2O)c1 the results were SDO1 yeast rescue -0.08, Yeast life ext -19, RAM network inh 8.7* and BB579 growth dn 0.
For Cc1ccc2nc(-c3ccc(NS(=O)(=O)c4ccc(F)cc4)cc3)sc2c1 the results were SDO1 yeast rescue -1.7, Yeast life ext -7, RAM network inh 4 and BB579 growth dn 91*.
Oc1c(Br)cc(Cl)cc1C=Nc1ccccc1Br was read as SDO1 yeast rescue -0.02, Yeast life ext 16, RAM network inh -1 and BB579 growth dn 65*.
For Cc1ccc(Oc2cc(C)nc(-c3ccccc3O)n2)cc1 the results were SDO1 yeast rescue -1.9, Yeast life ext -15, RAM network inh 9.4* and BB579 growth dn -33.
Screening COc1ccc(/C=C2\N=C(SC)N(c3ccccc3OC)C2=O)cc1 returned RAM network inh 8.4*.
Screening COc1cc(Nc2cc(C)nc3ncnn23)cc(OC)c1OC returned SDO1 yeast rescue -0.15, Yeast life ext -13, RAM network inh 0 and BB579 growth dn 8.
`COC(=O)Cc1[nH]n(-c2nc3ccccc3s2)c(=O)c1C(C)=O` gave SDO1 yeast rescue 0.16, Yeast life ext -8, RAM network inh 0 and BB579 growth dn -32.
`COc1ccc(N(C(=O)/C=C/C(=O)Nc2cc(C)on2)C(C(=O)NC2CCCC2)c2ccccc2C)cc1` (stereo not drawn) gave SDO1 yeast rescue 0.21, Yeast life ext -2, RAM network inh -1 and BB579 growth dn -2.
`COc1cc(C2Nc3cccc4cccc(c34)N2)cc(OC)c1O` gave SDO1 yeast rescue 0.1, Yeast life ext 7, RAM network inh 9.3* and BB579 growth dn -30.
COc1ccc(N(CC(=O)Nc2cc(C)on2)S(=O)(=O)c2cc(C)ccc2C)cc1 was read as SDO1 yeast rescue -0.9, Yeast life ext -6, RAM network inh 2 and BB579 growth dn -13.
For O=C(CSc1nnc(-c2ccccc2)n1Cc1ccco1)Nc1ccc2c(c1)OCCO2 the results were SDO1 yeast rescue -0.34, Yeast life ext -23, RAM network inh 6 and BB579 growth dn -25.
Cc1ccc2[nH]c(=O)c(CN(Cc3cccs3)C(=S)NCc3ccco3)cc2c1 was read as SDO1 yeast rescue 0.03, Yeast life ext -1, RAM network inh 2 and BB579 growth dn -16.
Cc1nn(-c2ccccc2)c2c1C1(C(=O)N(C)c3ccccc31)C(C#N)=C(N)O2 (stereo not drawn) was read as SDO1 yeast rescue -0.31, Yeast life ext 0, RAM network inh 9.8* and BB579 growth dn -33.
`O=C(Nc1ccc(C(F)(F)F)cc1)c1cc(S(=O)(=O)NCC2COc3ccccc3O2)ccc1F` (stereo not drawn) gave SDO1 yeast rescue -1.4, Yeast life ext 4, RAM network inh 8.4* and BB579 growth dn -16.
Screening O=C(c1cccc([N+](=O)[O-])c1)n1nc(-c2ccccc2)nc1NCc1ccccc1 returned SDO1 yeast rescue 0.88, Yeast life ext -1, RAM network inh 9.7* and BB579 growth dn -2.
Screening Cc1ccc(Cl)c(OC(=O)c2nn(C(C)C)c(=O)c3ccccc23)c1 returned SDO1 yeast rescue 0.23, Yeast life ext 16, RAM network inh 10* and BB579 growth dn -23.
For O=C(Nc1ccc([N+](=O)[O-])cc1)Nc1ccc2c(c1)OCCO2 the results were RAM network inh 1.
For Fc1cccc(Cl)c1CSc1ncn[nH]1 the results were SDO1 yeast rescue 0, Yeast life ext -11, RAM network inh 1 and BB579 growth dn -21.
Screening Cc1cccc(Oc2nc(-c3ccccc3)cc(C)c2S(C)(=O)=O)c1C returned SDO1 yeast rescue -1.5, Yeast life ext -10, RAM network inh 4 and BB579 growth dn -15.
`O=C1CC(N2CCN(c3ccc(F)cc3)CC2)C(=O)N1Cc1cccs1` (stereo not drawn) gave SDO1 yeast rescue 0.01, Yeast life ext -8, RAM network inh 2 and BB579 growth dn -61.
O=[N+]([O-])c1cc(S(=O)(=O)N2CCCC2)ccc1O was read as SDO1 yeast rescue -0.13, Yeast life ext 3, RAM network inh 0 and BB579 growth dn -20.
Cn1c(CNC(=O)c2ccc(Cl)cc2)nnc1SCC(=O)Nc1sc2c(c1C#N)CCCC2 was read as SDO1 yeast rescue 0.16, Yeast life ext -4, RAM network inh 5 and BB579 growth dn -19.
Screening CCCC(=O)NC(c1cccs1)c1cc([N+](=O)[O-])c2cccnc2c1O (stereo not drawn) returned SDO1 yeast rescue 0.07, Yeast life ext -2, RAM network inh 5 and BB579 growth dn 47*.
For O=c1c2ccccc2c(/C=N/c2n[nH]c(CCCO)n2)c(O)n1-c1ccccc1Cl the results were RAM network inh 8.5*.
For CCN1CCN(CC(=O)Nc2ccc(Cl)c(S(=O)(=O)N(C)C)c2)CC1 the results were RAM network inh 1.
For O=C(CNC(=O)c1cccc(F)c1)OCC(=O)N1CCCCC1 the results were SDO1 yeast rescue 0.43, Yeast life ext -6, RAM network inh 1 and BB579 growth dn 0.
For CC(=O)C(N=Nc1ccccc1)(Sc1nnc(-c2ccccc2)n1-c1ccccc1)C(=O)Nc1ccccc1 (stereo not drawn) the results were SDO1 yeast rescue -0.06, Yeast life ext -6, RAM network inh 2 and BB579 growth dn -30.
CCN(CC)S(=O)(=O)c1cccc(C(=O)Nc2cc(C)cc(C)c2)c1 was read as SDO1 yeast rescue -0.58, Yeast life ext -1, RAM network inh 8.5* and BB579 growth dn -36.
NC(=O)c1sc2nc(-c3ccco3)ccc2c1N was read as SDO1 yeast rescue -0.56, Yeast life ext -24, RAM network inh 2 and BB579 growth dn 53*.
`COc1cc2cc(C)c(SCC(=O)N3CCOCC3)nc2cc1OC` gave SDO1 yeast rescue -0.43, Yeast life ext -11, RAM network inh 1 and BB579 growth dn -53.
Screening O=C(CSc1nnc2scc(-c3ccccc3)n12)NCc1ccc2c(c1)OCO2 returned SDO1 yeast rescue -0.59, Yeast life ext -5, RAM network inh 9.6* and BB579 growth dn -38.
COC(=O)C(NS(=O)(=O)c1ccc(C)cc1)c1ccccc1 (stereo not drawn) was read as RAM network inh 0.
O=C(NC(Cc1c[nH]c2ccccc12)C(=O)O)/C(=C/c1ccc2c(c1)OCO2)NC(=O)c1ccccc1 (stereo not drawn) was read as RAM network inh 2.
For COc1ccc(N2CCN(C(=O)Cn3nnc(-c4cccs4)n3)CC2)cc1 the results were SDO1 yeast rescue -0.27, Yeast life ext -1, RAM network inh 2 and BB579 growth dn -20.
CC(=O)O[C@]1(C(C)=O)CC[C@H]2[C@@H]3C[C@H](C)C4=CC(=O)CC[C@]4(C)[C@H]3CC[C@@]21C was read as SDO1 yeast rescue -1.9, Yeast life ext 14, RAM network inh -1 and BB579 growth dn -19.
For C/C(=N\NC(=S)NCc1ccccc1)c1ccccc1 the results were SDO1 yeast rescue -1.2, Yeast life ext -2, RAM network inh 0 and BB579 growth dn -21.
Screening Cc1c(C(=O)O)sc2nc(SCC(=O)Nc3ccc(S(=O)(=O)NC(C)(C)C)cc3)[nH]c(=O)c12 returned RAM network inh 8.5*.
Screening COC(=O)C1=C(C)N(CCc2ccccc2)C(=O)/C1=C\c1ccco1 returned SDO1 yeast rescue -0.81, Yeast life ext 16, RAM network inh 11* and BB579 growth dn -42.

Screens (PubChem)
